Activity calls are given as the source filed them. The calls are words filed in the database; no cut-off is given here.
Tests used:
Histone deacetylase 4 = Histone deacetylase 4 (Homo sapiens, UniProt P56524); assay: Inhibition of recombinant HDAC4 assessed as inhibition of fluorogenic aminocoumarin release from substrate by trypsin-coupled biochemical assay
Method in brief: (§1)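 Trypsin-coupled fluorogenic assay. Substrate is an acetylated lysine tripeptide amide-linked to aminocoumarin (AMC). HDAC deacetylation allows trypsin to release AMC, and the fluorescence increase is read. Compound was tested at various concentrations and normalized to a DMSO control. IC50 was derived by non-linear regression fit.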

Histone deacetylase 8 = target: T1, Histone deacetylase 8 (Homo sapiens, UniProt Q9BY41); assay: Inhibition of recombinant HDAC8 assessed as inhibition of fluorogenic aminocoumarin release from substrate by trypsin-coupled biochemical assay; method in brief: as §1
T1 sequence (Q9BY41 whole entry): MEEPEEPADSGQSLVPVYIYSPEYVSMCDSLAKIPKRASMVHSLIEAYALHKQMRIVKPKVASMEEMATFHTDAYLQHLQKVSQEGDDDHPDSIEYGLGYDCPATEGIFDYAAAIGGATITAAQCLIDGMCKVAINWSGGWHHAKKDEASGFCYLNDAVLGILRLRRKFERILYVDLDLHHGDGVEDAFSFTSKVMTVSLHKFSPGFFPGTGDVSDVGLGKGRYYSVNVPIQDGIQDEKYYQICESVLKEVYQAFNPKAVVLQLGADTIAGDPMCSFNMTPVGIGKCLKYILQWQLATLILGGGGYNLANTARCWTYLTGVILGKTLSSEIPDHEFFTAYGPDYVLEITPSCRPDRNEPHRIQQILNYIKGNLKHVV

Histone deacetylase 2 [1] = target: T2, Histone deacetylase 2 (Homo sapiens, UniProt Q92769); assay: Inhibition of recombinant HDAC2 assessed as inhibition of fluorogenic aminocoumarin release from substrate by trypsin-coupled biochemical assay
T2 sequence (Q92769 whole entry): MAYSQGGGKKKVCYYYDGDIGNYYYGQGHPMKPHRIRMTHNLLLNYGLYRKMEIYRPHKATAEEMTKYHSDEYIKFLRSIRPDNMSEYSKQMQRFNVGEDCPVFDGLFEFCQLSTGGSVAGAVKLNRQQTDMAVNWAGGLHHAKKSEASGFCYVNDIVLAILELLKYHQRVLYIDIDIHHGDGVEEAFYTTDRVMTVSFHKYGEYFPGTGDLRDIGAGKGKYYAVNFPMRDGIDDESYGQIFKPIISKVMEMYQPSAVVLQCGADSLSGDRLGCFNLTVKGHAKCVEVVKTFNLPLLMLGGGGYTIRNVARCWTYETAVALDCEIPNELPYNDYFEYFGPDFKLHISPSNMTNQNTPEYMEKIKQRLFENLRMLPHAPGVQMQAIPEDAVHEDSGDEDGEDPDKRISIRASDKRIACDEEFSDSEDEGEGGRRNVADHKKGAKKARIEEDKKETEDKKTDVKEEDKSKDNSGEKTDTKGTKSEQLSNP

Histone deacetylase 1 = Histone deacetylase 1 (Homo sapiens, UniProt Q13547); assay: Inhibition of recombinant HDAC1 assessed as inhibition of fluorogenic aminocoumarin release from substrate by trypsin-coupled biochemical assay; method in brief: as §1
Histone deacetylase 1, sequence (Q13547 whole entry): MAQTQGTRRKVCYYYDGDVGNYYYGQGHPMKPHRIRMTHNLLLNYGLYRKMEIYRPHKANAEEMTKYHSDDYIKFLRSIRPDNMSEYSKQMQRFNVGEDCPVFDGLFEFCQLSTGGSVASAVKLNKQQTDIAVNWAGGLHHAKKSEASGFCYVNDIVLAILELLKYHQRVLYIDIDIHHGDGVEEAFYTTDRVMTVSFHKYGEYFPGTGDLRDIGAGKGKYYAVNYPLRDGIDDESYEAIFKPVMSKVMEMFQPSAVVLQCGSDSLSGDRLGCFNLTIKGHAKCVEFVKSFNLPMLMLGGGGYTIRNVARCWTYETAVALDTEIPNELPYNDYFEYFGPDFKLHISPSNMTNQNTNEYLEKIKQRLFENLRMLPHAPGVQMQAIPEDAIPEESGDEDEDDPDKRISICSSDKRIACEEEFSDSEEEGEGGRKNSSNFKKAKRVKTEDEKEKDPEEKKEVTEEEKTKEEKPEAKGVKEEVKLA

Histone deacetylase 2 [2] = target: T2, Histone deacetylase 2; assay: Competitive inhibition of HDAC2 active site at 1 to 100 uM by Lineweaver-Burk plot
Method in brief: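 Lysine-deacetylation inhibition mode on HDAC2. Several inhibitor concentrations were tested with substrate at 10 times above and below the HDAC2 Km. The trypsin-coupled AMC fluorescence read-out was analysed by Lineweaver-Burk plot.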

[3] = target: T3, Protein deacetylase HDAC6 (Homo sapiens, UniProt Q9UBN7); assay: Inhibition of recombinant HDAC6 assessed as inhibition of fluorogenic aminocoumarin release from substrate by trypsin-coupled biochemical assay; method in brief: as §1
T3 sequence (Q9UBN7 whole entry): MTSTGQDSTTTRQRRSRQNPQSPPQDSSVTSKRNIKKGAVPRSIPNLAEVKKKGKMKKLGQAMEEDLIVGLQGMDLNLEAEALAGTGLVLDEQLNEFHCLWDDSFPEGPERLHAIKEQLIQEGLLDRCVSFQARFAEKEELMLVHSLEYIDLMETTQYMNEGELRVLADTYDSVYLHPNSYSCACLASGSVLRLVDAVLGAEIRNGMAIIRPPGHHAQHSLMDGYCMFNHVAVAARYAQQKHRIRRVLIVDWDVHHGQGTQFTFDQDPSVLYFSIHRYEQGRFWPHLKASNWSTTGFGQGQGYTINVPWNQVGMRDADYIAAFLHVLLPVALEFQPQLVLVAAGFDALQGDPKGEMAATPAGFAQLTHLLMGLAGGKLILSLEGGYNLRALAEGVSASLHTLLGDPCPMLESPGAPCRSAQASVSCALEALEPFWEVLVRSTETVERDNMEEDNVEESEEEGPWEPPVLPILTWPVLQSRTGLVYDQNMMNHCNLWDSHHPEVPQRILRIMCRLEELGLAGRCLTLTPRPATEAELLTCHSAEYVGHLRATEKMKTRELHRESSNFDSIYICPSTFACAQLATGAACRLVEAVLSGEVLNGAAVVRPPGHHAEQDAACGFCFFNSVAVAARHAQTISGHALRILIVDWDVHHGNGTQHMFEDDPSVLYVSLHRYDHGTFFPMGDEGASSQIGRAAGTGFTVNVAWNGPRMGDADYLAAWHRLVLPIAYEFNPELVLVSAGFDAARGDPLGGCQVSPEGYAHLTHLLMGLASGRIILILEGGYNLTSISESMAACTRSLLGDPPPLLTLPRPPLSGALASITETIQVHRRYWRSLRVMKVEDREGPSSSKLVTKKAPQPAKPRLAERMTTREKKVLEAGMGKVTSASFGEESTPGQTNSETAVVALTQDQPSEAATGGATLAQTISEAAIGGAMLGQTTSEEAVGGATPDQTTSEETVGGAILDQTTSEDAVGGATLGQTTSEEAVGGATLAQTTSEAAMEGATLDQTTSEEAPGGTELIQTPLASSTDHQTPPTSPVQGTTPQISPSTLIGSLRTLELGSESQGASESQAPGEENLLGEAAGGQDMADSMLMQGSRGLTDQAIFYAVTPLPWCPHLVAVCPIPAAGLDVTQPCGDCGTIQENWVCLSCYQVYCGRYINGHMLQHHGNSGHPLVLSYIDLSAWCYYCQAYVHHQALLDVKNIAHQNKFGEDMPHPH

Histone deacetylase 9 = Histone deacetylase 9 (Homo sapiens, UniProt Q9UKV0); assay: Inhibition of recombinant HDAC9 assessed as inhibition of fluorogenic aminocoumarin release from substrate by trypsin-coupled biochemical assay; method in brief: as §1
Histone deacetylase 9, sequence (Q9UKV0 whole entry): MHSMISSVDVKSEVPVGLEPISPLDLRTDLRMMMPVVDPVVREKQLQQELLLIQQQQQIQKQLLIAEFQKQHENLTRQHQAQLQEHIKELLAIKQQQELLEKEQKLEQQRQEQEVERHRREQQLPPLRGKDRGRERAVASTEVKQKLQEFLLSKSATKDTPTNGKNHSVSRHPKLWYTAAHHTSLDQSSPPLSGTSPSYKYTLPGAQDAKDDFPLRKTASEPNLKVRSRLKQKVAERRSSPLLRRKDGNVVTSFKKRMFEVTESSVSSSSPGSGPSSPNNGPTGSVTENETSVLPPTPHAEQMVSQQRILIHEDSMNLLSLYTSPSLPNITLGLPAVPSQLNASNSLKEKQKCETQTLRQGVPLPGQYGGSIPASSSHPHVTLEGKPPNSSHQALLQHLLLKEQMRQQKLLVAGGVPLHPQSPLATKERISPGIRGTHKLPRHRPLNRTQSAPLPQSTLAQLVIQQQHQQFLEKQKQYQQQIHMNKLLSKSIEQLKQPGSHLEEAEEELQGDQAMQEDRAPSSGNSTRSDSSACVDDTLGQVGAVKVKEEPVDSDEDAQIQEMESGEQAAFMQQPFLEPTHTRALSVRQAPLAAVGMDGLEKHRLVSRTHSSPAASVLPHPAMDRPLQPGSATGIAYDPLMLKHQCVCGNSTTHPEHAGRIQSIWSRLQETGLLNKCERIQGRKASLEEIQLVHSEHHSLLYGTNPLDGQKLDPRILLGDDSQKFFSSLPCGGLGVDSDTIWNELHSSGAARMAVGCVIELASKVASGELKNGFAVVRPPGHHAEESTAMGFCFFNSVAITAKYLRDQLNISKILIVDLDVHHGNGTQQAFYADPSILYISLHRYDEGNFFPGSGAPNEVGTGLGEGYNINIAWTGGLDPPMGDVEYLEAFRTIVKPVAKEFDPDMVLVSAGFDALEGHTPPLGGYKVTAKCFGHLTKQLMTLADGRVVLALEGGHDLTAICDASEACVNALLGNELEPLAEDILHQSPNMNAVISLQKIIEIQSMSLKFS

Histone deacetylase 3 = Histone deacetylase 3 (Homo sapiens, UniProt O15379); assay: Inhibition of recombinant HDAC3 assessed as inhibition of fluorogenic aminocoumarin release from substrate by trypsin-coupled biochemical assay; method in brief: as §1
Histone deacetylase 3, sequence (O15379 whole entry): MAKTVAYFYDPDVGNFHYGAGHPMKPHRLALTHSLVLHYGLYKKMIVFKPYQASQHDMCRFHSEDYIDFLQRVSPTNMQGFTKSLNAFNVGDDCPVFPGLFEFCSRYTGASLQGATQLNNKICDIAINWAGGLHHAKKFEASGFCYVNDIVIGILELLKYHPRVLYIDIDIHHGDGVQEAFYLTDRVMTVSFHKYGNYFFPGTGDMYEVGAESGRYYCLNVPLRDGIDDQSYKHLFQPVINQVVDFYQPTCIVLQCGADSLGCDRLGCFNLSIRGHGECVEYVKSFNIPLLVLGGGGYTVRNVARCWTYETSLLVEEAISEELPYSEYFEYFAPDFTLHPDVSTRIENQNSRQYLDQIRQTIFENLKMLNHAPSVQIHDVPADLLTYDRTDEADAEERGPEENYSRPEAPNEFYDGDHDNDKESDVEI

Histone deacetylase 5 = Histone deacetylase 5 (Homo sapiens, UniProt Q9UQL6); assay: Inhibition of recombinant HDAC5 assessed as inhibition of fluorogenic aminocoumarin release from substrate by trypsin-coupled biochemical assay; method in brief: as §1
Histone deacetylase 5, sequence (Q9UQL6 whole entry): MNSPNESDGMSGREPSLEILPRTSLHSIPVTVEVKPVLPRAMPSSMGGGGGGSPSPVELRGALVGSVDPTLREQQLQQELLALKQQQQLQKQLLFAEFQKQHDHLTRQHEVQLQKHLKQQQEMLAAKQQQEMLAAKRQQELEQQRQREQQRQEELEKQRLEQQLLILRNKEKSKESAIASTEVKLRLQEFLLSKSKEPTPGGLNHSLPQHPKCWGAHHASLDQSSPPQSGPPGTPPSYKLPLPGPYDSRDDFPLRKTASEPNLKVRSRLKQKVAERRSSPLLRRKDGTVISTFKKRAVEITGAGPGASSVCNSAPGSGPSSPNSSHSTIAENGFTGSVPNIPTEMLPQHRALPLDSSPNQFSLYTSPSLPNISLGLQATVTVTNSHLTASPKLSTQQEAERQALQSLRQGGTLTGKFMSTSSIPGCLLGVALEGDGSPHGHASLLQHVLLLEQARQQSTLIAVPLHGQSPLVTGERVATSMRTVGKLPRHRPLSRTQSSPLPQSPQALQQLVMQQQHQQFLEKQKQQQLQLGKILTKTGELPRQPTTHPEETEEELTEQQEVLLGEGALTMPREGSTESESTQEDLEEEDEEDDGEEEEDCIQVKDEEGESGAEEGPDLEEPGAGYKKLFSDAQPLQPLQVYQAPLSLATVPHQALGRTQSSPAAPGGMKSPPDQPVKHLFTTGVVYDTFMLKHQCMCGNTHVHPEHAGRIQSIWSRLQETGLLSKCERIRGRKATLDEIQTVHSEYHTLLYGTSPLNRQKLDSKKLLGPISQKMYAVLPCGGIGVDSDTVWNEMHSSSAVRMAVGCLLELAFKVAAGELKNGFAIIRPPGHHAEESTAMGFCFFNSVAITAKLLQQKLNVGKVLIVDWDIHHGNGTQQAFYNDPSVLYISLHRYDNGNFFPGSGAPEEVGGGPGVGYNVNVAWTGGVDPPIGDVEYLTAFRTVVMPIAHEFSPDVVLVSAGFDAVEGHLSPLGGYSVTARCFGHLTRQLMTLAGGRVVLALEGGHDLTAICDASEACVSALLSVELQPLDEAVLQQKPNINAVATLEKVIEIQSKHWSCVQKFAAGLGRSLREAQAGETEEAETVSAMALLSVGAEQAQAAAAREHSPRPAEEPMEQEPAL

Histone deacetylase 7 = target: T4, Histone deacetylase 7 (Homo sapiens, UniProt Q8WUI4); assay: Inhibition of recombinant HDAC7 assessed as inhibition of fluorogenic aminocoumarin release from substrate by trypsin-coupled biochemical assay
T4 sequence (Q8WUI4 whole entry): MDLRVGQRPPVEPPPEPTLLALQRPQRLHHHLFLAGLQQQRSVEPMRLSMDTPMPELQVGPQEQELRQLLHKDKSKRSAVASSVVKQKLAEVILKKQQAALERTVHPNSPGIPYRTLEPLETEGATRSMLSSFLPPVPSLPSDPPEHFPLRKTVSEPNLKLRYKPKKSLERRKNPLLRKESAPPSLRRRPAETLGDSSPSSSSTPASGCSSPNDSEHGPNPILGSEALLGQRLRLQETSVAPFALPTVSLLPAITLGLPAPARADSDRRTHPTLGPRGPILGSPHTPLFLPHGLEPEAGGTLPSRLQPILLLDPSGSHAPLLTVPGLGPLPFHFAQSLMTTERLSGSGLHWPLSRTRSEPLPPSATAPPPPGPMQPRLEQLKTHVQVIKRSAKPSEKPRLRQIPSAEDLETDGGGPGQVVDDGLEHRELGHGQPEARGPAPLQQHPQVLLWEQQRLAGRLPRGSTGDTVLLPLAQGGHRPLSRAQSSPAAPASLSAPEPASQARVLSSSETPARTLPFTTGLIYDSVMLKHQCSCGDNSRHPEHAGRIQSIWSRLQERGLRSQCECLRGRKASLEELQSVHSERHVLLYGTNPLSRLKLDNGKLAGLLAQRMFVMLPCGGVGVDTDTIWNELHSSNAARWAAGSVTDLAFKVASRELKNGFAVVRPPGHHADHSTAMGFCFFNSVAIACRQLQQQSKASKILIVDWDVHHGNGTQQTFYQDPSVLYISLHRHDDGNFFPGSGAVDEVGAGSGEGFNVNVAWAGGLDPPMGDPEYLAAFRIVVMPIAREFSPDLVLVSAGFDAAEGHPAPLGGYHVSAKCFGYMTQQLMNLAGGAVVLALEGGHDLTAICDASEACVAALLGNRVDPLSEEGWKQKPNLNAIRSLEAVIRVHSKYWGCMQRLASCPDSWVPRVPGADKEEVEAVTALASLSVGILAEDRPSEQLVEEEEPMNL

Histone deacetylase 4, sequence (P56524 whole entry): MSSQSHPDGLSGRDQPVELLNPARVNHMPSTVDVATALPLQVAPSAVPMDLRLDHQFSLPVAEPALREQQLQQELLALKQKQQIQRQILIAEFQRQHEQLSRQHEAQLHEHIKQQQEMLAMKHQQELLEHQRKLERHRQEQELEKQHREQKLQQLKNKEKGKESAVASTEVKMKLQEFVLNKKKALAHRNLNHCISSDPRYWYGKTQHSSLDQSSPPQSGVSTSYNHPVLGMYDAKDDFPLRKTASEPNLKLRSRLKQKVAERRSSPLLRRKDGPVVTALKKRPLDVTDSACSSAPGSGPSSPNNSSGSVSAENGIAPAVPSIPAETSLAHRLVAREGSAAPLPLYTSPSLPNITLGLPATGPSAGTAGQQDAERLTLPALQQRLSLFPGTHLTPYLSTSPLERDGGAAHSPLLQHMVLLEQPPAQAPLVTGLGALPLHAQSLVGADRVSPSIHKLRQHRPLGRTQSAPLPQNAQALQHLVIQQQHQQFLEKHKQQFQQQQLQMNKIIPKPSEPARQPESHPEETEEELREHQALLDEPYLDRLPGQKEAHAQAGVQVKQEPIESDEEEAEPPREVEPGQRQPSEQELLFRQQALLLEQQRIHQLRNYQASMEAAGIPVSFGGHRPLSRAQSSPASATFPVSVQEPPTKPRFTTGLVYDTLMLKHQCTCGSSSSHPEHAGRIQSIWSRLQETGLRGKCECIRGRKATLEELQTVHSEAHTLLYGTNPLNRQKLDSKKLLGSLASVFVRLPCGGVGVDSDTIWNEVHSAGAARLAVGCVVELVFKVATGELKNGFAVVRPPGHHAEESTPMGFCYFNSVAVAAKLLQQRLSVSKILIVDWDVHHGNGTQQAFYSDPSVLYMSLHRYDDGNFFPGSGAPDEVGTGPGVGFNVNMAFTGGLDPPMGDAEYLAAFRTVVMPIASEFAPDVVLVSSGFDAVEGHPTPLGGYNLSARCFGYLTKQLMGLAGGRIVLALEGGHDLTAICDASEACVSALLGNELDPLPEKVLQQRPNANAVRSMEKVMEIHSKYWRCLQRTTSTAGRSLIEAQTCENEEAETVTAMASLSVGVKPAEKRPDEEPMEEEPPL

IC50 (Histone deacetylase 4) [µM]	IC50 (Histone deacetylase 8) [µM]	IC50 (Histone deacetylase 2 [1]) [µM]	IC50 (Histone deacetylase 1) [µM]	inhibition (Histone deacetylase 2 [2])	IC50 [3] [µM]	IC50 (Histone deacetylase 9) [µM]	IC50 (Histone deacetylase 3) [µM]	IC50 (Histone deacetylase 5) [µM]	IC50 (Histone deacetylase 7) [µM]	Compound
> 100	> 100	> 100	> 100	–	> 100	> 100	> 100	94.3	> 100	Cc1cc(=O)[nH]c(SCC(=O)c2ccc(C(C)(C)C)cc2)n1
> 100	> 100	> 100	> 100	–	> 100	> 100	> 100	> 100	> 100	CC(=O)CSc1nc(C)cc(=O)[nH]1
> 100	> 100	> 100	> 100	–	> 100	> 100	> 100	> 100	> 100	Cc1cc(=O)[nH]c(SCC(=O)c2ccc3c(c2)OCCO3)n1

The next lines start with the molecule.

Compound	IC50 (Histone deacetylase 4) [µM]	IC50 (Histone deacetylase 8) [µM]	IC50 (Histone deacetylase 2 [1]) [µM]	IC50 (Histone deacetylase 1) [µM]	inhibition (Histone deacetylase 2 [2])	IC50 [3] [µM]	IC50 (Histone deacetylase 9) [µM]	IC50 (Histone deacetylase 3) [µM]	IC50 (Histone deacetylase 5) [µM]	IC50 (Histone deacetylase 7) [µM]
CC(=O)Nc1ccc(C(=O)CSc2nc(C)cc(O)n2)cc1	32.5	23.9	18.9	16.4	Active	11.2	74.1	15.2	27.9	–
Cc1cc(O)nc(SCC(=O)c2cccs2)n1	> 100	> 100	> 100	> 100	–	24.8	> 100	> 100	> 100	> 100
Cc1cc(O)nc(SCC(=O)c2ccc(O)c(O)c2)n1	> 100	> 100	> 100	> 100	–	16.7	> 100	> 100	> 100	> 100
CCOC(=O)CC(=O)CSc1nc(C)cc(O)n1	> 100	> 100	69.3	77.2	–	7.2	> 100	40	48.6	> 100

From ChEMBL document CHEMBL1800036, “A novel HDAC inhibitor with a hydroxy-pyrimidine scaffold” (Bioorg Med Chem Lett, 2011)
